# The source made the active and inactive calls. The rule behind the calls is not given here.
# System: HUVE12
# Assay: Reversal of hydrogen peroxide-induced LDH activity in human HUVE12 cells
# Format: functional, cell-based
# Method in brief: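 HUVE-12 cells pretreated 30 min with compound (0.1–10.0 µM) or 0.02% DMSO vehicle, then 1 mM H2O2 for 24 h at 37 °C. Medium sampled before harvest; LDH activity measured by colorimetric kit as a marker of cell injury. Average of three experiments.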
row,SMILES,Activity
1,CC(C)C/C=C/Oc1ccc(-c2coc3cc(OC(F)F)cc(O/C=C/CC(C)C)c3c2=O)cc1,Active
2,COc1ccc(-c2coc3cc(OC(F)F)cc(OC)c3c2=O)cc1,Active
3,O=c1c(-c2ccc(OCc3ccccc3)cc2)coc2cc(OC(F)F)cc(OCc3ccccc3)c12,Active
4,O=c1c(-c2ccc(O)cc2)coc2cc(O)cc(O)c12,Active
5,CCCCCCCCCOc1ccc(-c2coc3cc(OC(F)F)cc(OCCCCCCCCC)c3c2=O)cc1,Active
6,O=c1c(-c2ccc(O)cc2)coc2cc(OC(F)F)cc(O)c12,Active
7,CCOc1ccc(-c2coc3cc(OC(F)F)cc(OCC)c3c2=O)cc1,Active
8,O=c1c(-c2ccc(OC(F)F)cc2)coc2cc(OC(F)F)cc(O)c12,Active
9,CCCCCCCCOc1ccc(-c2coc3cc(OC(F)F)cc(OCCCCCCCC)c3c2=O)cc1,Active
10,CCCCCCCOc1ccc(-c2coc3cc(OC(F)F)cc(OCCCCCCC)c3c2=O)cc1,Active
11,CCCOc1ccc(-c2coc3cc(OC(F)F)cc(OCCC)c3c2=O)cc1,Active

# System: HUVE12
# Assay: Protection against hydrogen peroxide-induced apoptosis in human HUVE12 cells
# Format: functional, cell-based
# Method in brief: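 HUVE-12 cells in DMEM with 10% newborn calf serum at 37 °C, 5% CO2. Pretreated 30 min with compound (0.1, 1.0, 10.0 µM; also 0.1–10.0 µM series) or 0.02% DMSO vehicle, then 1 mM H2O2 for 24 h. Trypsinized, fixed in 70% ice-cold ethanol, stained with PI/RNase A 15 min at 37 °C; apoptosis by flow cytometry. Three independent experiments.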
row,SMILES,Activity
1,COc1ccc(-c2coc3cc(OC(F)F)cc(OC)c3c2=O)cc1,Active
